{"source": "ChEMBL document CHEMBL4689842", "about": "“EUbOPEN Chemogenomics Library wave 1” (2021)", "assay_type_in_all_cases": "toxicity, cell-based", "key": {"HEK-293T [1]": {"test_system": "HEK-293T", "experiment": "Incucyte cell viability with HEK293T; further: filed as whole numbers so only -1 and 0 and 1 occur", "details": "human, 10 µM, compound concentration 10 uM"}, "HEK-293T [2]": {"test_system": "HEK-293T", "experiment": "Multiplex assay against HEK293T;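 on Population Tubulin-Different-Phenotype (%): share of the cells with healthy nuclei that show this phenotype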", "details": "human, 10 µM, compound concentration 10 uM", "outline": "(§1)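 Phenotypes for tubulin, mitochondrial mass and membrane permeability are expressed as per cents of healthy-nucleus cells. Cells were stained live at seeding with Hoechst33342, BioTracker Green Microtubule Cytoskeleton Dye, MitoTracker Red and Annexin V Alexa Fluor 680, then imaged after compound addition on a CQ1 microscope at 37°C and 5% CO2. Machine-learning gating in CellPathfinder separated Hoechst high-intensity objects from normal cells, divided normal cells by nuclear state (healthy, pyknosed, fragmented) and divided pyknosed cells into mitotic or apoptotic.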"}, "Fibroblast": {"test_system": "Fibroblast", "experiment": "Incucyte cell viability with human fibroblast", "details": "10 µM, compound concentration 10 uM"}, "U2OS": {"test_system": "U2OS", "experiment": "Multiplex assay against U2OS", "details": "human, 12 h, 10 µM, compound concentration 10 uM", "outline": "as §1"}, "[3]": {"details": "0 h, replicate number 1, timepoint 0 hours"}, "[4]": {"details": "12 h, replicate number 1, timepoint 12 hours"}, "[5]": {"details": "18 h, replicate number 1, timepoint 18 hours"}, "[6]": {"details": "24 h, replicate number 1, timepoint 24 hours"}}, "note": "Values joined by “and” are separate entries in the source; they are usually repeats but may differ in a detail not shown here. Equal values may be shown once. Wherever Growth Rate is given: filed as whole numbers so only -1 and 0 and 1 occur."}
{"molecule": "O=C(O)c1ccc2c(c1)nc(Nc1cccc(Cl)c1)c1ccncc12", "note": "[SILMITASERTIB]", "values": [{"measurement": "Growth Rate", "setting": "HEK-293T [1]; [3]", "value": 0}, {"measurement": "Growth Rate", "setting": "HEK-293T [1]; 6 h, replicate number 1, timepoint 6 hours", "value": 0}, {"measurement": "Growth Rate", "setting": "HEK-293T [1]; [4]", "value": 0}, {"measurement": "Growth Rate", "setting": "HEK-293T [1]; [5]", "value": 0}, {"measurement": "Growth Rate", "setting": "HEK-293T [1]; [6]", "value": 0}, {"measurement": "Population Apoptotic (%)", "setting": "HEK-293T [2]; 12 h, replicate 1", "value": "24% and 17%"}, {"measurement": "Population Fragmented Nuclei (%)", "setting": "HEK-293T [2]; 12 h, replicate 1", "value": "14% and 17%"}, {"measurement": "Population Healthy Nuclei (%)", "setting": "HEK-293T [2]; 12 h, replicate 1", "value": "67% and 65%"}, {"measurement": "Population Hoechst High Intensity Objects (%)", "setting": "HEK-293T [2]; 12 h, replicate 1", "value": "10% and 15%"}, {"measurement": "Population Membrane Permeable-Phenotype (%)", "setting": "HEK-293T [2]; 12 h, replicate 1", "value": "8% and 6%"}, {"measurement": "Population Mitochondria Different-Phenotype (%)", "setting": "HEK-293T [2]; 12 h, replicate 1", "value": "5% and 4%"}, {"measurement": "Population Mitotic Cells (%)", "setting": "HEK-293T [2]; 12 h, replicate 1", "value": "76% and 82%"}, {"measurement": "Population Normal (%)", "setting": "HEK-293T [2]; 12 h, replicate 1", "value": "89% and 84%"}, {"measurement": "Population Pyknosed Nuclei (%)", "setting": "HEK-293T [2]; 12 h, replicate 1", "value": 17, "unit": "%"}, {"measurement": "Population Tubulin-Different-Phenotype (%)", "setting": "HEK-293T [2]; 12 h, replicate 1", "value": "7% and 6%"}, {"measurement": "Total Cell Count", "setting": "HEK-293T [2]; 12 h, replicate 1", "value": "624 and 579"}, {"measurement": "Population Apoptotic (%)", "setting": "HEK-293T [2]; 12 h, replicate 2", "value": "11% and 7%"}, {"measurement": "Population Fragmented Nuclei (%)", "setting": "HEK-293T [2]; 12 h, replicate 2", "value": "8% and 10%"}, {"measurement": "Population Healthy Nuclei (%)", "setting": "HEK-293T [2]; 12 h, replicate 2", "value": "84% and 85%"}, {"measurement": "Population Hoechst High Intensity Objects (%)", "setting": "HEK-293T [2]; 12 h, replicate 2", "value": "3% and 2%"}, {"measurement": "Population Membrane Permeable-Phenotype (%)", "setting": "HEK-293T [2]; 12 h, replicate 2", "value": "4% and 1%"}, {"measurement": "Population Mitochondria Different-Phenotype (%)", "setting": "HEK-293T [2]; 12 h, replicate 2", "value": 9, "unit": "%"}, {"measurement": "Population Mitotic Cells (%)", "setting": "HEK-293T [2]; 12 h, replicate 2", "value": "88% and 92%"}, {"measurement": "Population Normal (%)", "setting": "HEK-293T [2]; 12 h, replicate 2", "value": "96% and 97%"}, {"measurement": "Population Pyknosed Nuclei (%)", "setting": "HEK-293T [2]; 12 h, replicate 2", "value": "6% and 3%"}, {"measurement": "Total Cell Count", "setting": "HEK-293T [2]; 12 h, replicate 2", "value": "1391 and 1841"}, {"measurement": "Population Apoptotic (%)", "setting": "HEK-293T [2]; 24 h, replicate 1", "value": "28% and 16%"}, {"measurement": "Population Fragmented Nuclei (%)", "setting": "HEK-293T [2]; 24 h, replicate 1", "value": 14, "unit": "%"}, {"measurement": "Population Healthy Nuclei (%)", "setting": "HEK-293T [2]; 24 h, replicate 1", "value": "77% and 74%"}, {"measurement": "Population Hoechst High Intensity Objects (%)", "setting": "HEK-293T [2]; 24 h, replicate 1", "value": "6% and 14%"}, {"measurement": "Population Membrane Permeable-Phenotype (%)", "setting": "HEK-293T [2]; 24 h, replicate 1", "value": 10, "unit": "%"}, {"measurement": "Population Mitochondria Different-Phenotype (%)", "setting": "HEK-293T [2]; 24 h, replicate 1", "value": "5% and 3%"}, {"measurement": "Population Mitotic Cells (%)", "setting": "HEK-293T [2]; 24 h, replicate 1", "value": "71% and 84%"}, {"measurement": "Population Normal (%)", "setting": "HEK-293T [2]; 24 h, replicate 1", "value": "93% and 85%"}, {"measurement": "Population Pyknosed Nuclei (%)", "setting": "HEK-293T [2]; 24 h, replicate 1", "value": "8% and 9%"}, {"measurement": "Population Tubulin-Different-Phenotype (%)", "setting": "HEK-293T [2]; 24 h, replicate 1", "value": "5% and 15%"}, {"measurement": "Total Cell Count", "setting": "HEK-293T [2]; 24 h, replicate 1", "value": "718 and 592"}, {"measurement": "Population Apoptotic (%)", "setting": "HEK-293T [2]; 24 h, replicate 2", "value": "9% and 4%"}, {"measurement": "Population Fragmented Nuclei (%)", "setting": "HEK-293T [2]; 24 h, replicate 2", "value": "15% and 30%"}, {"measurement": "Population Healthy Nuclei (%)", "setting": "HEK-293T [2]; 24 h, replicate 2", "value": "79% and 67%"}, {"measurement": "Population Hoechst High Intensity Objects (%)", "setting": "HEK-293T [2]; 24 h, replicate 2", "value": "7% and 4%"}, {"measurement": "Population Membrane Permeable-Phenotype (%)", "setting": "HEK-293T [2]; 24 h, replicate 2", "value": "9% and 4%"}, {"measurement": "Population Mitochondria Different-Phenotype (%)", "setting": "HEK-293T [2]; 24 h, replicate 2", "value": "6% and 0%"}, {"measurement": "Population Mitotic Cells (%)", "setting": "HEK-293T [2]; 24 h, replicate 2", "value": "90% and 95%"}, {"measurement": "Population Normal (%)", "setting": "HEK-293T [2]; 24 h, replicate 2", "value": "92% and 95%"}, {"measurement": "Population Pyknosed Nuclei (%)", "setting": "HEK-293T [2]; 24 h, replicate 2", "value": "4% and 1%"}, {"measurement": "Total Cell Count", "setting": "HEK-293T [2]; 24 h, replicate 2", "value": "1562 and 3163"}, {"measurement": "Growth Rate", "setting": "Fibroblast; [3]", "value": 0}, {"measurement": "Growth Rate", "setting": "Fibroblast; [4]", "value": 1}, {"measurement": "Growth Rate", "setting": "Fibroblast; [5]", "value": 0}, {"measurement": "Growth Rate", "setting": "Fibroblast; 18 h, replicate number 2, timepoint 18 hours", "value": 1}, {"measurement": "Growth Rate", "setting": "Fibroblast; [6]", "value": 0}, {"measurement": "Growth Rate", "setting": "Fibroblast; 24 h, replicate number 2, timepoint 24 hours", "value": 1}, {"measurement": "Population Apoptotic (%)", "setting": "U2OS; replicate 1", "value": "50% and 36%"}, {"measurement": "Population Fragmented Nuclei (%)", "setting": "U2OS; replicate 1", "value": 5, "unit": "%"}, {"measurement": "Population Healthy Nuclei (%)", "setting": "U2OS; replicate 1", "value": "87% and 85%"}, {"measurement": "Population Hoechst High Intensity Objects (%)", "setting": "U2OS; replicate 1", "value": 4, "unit": "%"}, {"measurement": "Population Membrane Permeable-Phenotype (%)", "setting": "U2OS; replicate 1", "value": "11% and 8%"}, {"measurement": "Population Mitotic Cells (%)", "setting": "U2OS; replicate 1", "value": "50% and 63%"}, {"measurement": "Population Normal (%)", "setting": "U2OS; replicate 1", "value": 95, "unit": "%"}, {"measurement": "Population Pyknosed Nuclei (%)", "setting": "U2OS; replicate 1", "value": 7, "unit": "%"}, {"measurement": "Population Tubulin-Different-Phenotype (%)", "setting": "U2OS; replicate 1", "value": "19% and 32%"}, {"measurement": "Total Cell Count", "setting": "U2OS; replicate 1", "value": "163 and 151"}, {"measurement": "Population Apoptotic (%)", "setting": "U2OS; replicate 2", "value": 33, "unit": "%"}, {"measurement": "Population Fragmented Nuclei (%)", "setting": "U2OS; replicate 2", "value": "6% and 8%"}, {"measurement": "Population Healthy Nuclei (%)", "setting": "U2OS; replicate 2", "value": 90, "unit": "%"}, {"measurement": "Population Hoechst High Intensity Objects (%)", "setting": "U2OS; replicate 2", "value": "6% and 13%"}, {"measurement": "Population Membrane Permeable-Phenotype (%)", "setting": "U2OS; replicate 2", "value": "10% and 4%"}, {"measurement": "Population Mitochondria Different-Phenotype (%)", "setting": "U2OS; replicate 2", "value": "27% and 26%"}, {"measurement": "Population Mitotic Cells (%)", "setting": "U2OS; replicate 2", "value": 66, "unit": "%"}, {"measurement": "Population Normal (%)", "setting": "U2OS; replicate 2", "value": "93% and 86%"}, {"measurement": "Population Pyknosed Nuclei (%)", "setting": "U2OS; replicate 2", "value": "2% and 4%"}]}
